Laboratory results from ChEMBL document CHEMBL4308835, “Fluorine-Substituted Pyrrolo[2,3- d]Pyrimidine Analogues with Tumor Targeting via Cellular Uptake by Folate Receptor α and the Proton-Coupled Folate Transporter and Inhibition of de Novo Purine Nucleotide Biosynthesis” (J Med Chem, 2018).
Active and inactive are the calls of the source. No cut-off for these calls is given here.

How the values were obtained:
[1] = molecular target: T1, Proton-coupled folate transporter (Homo sapiens) (UniProt Q96NT5); experiment: Inhibition of human PCFT expressed in Chinese hamster R2/PCFT4 cells assessed as reduction in [3H]MTX uptake at pH 5.5 at 1 to 10 uM measured over 2 mins; assay type: cell-based
T1 sequence (whole entry): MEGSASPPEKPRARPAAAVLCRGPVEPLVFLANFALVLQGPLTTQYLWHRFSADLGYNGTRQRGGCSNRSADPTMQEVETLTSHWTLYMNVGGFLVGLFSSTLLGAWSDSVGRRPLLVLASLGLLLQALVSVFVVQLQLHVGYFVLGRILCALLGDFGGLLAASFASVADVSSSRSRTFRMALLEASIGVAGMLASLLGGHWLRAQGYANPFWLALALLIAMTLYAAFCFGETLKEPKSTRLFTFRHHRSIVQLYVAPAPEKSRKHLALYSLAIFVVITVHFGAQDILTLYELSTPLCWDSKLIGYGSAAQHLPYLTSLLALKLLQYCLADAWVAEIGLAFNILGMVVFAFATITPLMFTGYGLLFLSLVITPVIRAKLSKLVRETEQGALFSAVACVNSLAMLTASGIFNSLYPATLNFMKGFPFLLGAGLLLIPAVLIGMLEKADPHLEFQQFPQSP

IGROV-1 [2] = experiment: Anticlonogenic activity against human IGROV1 cells incubated for 24 hrs followed by compound wash out and measured after 10 days by methylene blue staining-based assay; assay type: functional, cell-based
How it was run: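 IGROV1 cells plated in folate-free RPMI 1640 (pH 7.2), 10% dialyzed FBS, 25 nM LCV. After 24 h adherence, exposed to drug (0–20 μM) for 24 h at pH 6.8 (25 mM PIPES/25 mM HEPES). Washed, then grown drug-free at pH 7.2 (100 mM HEPES) with 25 nM LCV for up to 10 days at 37 °C. Colonies stained with methylene blue and counted electronically. Values normalized to vehicle controls. Triplicate experiments.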

[3] = molecular target: T2, Reduced folate transporter (Homo sapiens) (UniProt P41440); experiment: Inhibition of human RFC2 expressed in human HeLa R1-11 cells assessed as reduction in [3H]MTX uptake at pH 7.2 at 1 uM measured over 2 mins relative to control; assay type: cell-based
T2 sequence (whole entry): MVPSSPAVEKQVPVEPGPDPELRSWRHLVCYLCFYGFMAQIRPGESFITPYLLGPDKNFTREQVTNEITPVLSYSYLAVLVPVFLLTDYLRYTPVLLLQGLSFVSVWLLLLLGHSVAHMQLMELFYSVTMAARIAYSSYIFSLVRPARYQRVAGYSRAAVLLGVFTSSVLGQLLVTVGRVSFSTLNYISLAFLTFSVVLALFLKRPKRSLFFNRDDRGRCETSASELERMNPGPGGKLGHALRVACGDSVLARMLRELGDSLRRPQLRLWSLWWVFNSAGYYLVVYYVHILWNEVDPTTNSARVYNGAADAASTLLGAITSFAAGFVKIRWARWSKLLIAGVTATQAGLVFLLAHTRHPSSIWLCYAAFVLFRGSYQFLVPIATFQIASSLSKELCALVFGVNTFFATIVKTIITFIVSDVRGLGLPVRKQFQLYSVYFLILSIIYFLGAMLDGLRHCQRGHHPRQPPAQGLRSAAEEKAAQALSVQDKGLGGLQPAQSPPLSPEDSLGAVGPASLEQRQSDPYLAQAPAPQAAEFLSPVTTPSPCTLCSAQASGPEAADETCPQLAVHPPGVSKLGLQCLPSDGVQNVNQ

IGROV-1 [4] = experiment: Antiproliferative activity against FRalpha […] human IGROV1 KD4 cells after 96 hrs by Cell-Titer Blue assay; assay type: functional, cell-based; details: IGROV-1, 96 h
[5] = Toxicity in NCR SCID mouse xenografted with human IGROV1 cells assessed as weight loss median nadir at 95 mg/kg, iv treated once daily for 4 days per week for 4 weeks starting from 3 days post implantation and measured at day 18 post last dose relative to control; assay type: organism-based; details: in vivo
[6] = molecular target: Folate receptor alpha (Homo sapiens) (UniProt P15328); experiment: Displacement of [3H]folic acid from human FRalpha expressed in Chinese hamster RT16 cells at 10 to 1000 nM after 15 mins; assay type: cell-based
How it was run: (§1)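 RT16 (FRα) or D4 (FRβ) CHO cells at ~80% confluence were washed with PBS at 4 °C, then with pH 3.5 acetate buffer to strip bound folate, then HEPES-buffered saline pH 7.4. Cells were incubated with 50 nM [³H]folic acid plus competitor (10–1000 nM) for 15 min at 4 °C, washed, and solubilized in NaOH. Bound radioactivity was normalized to protein.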

[7] = Toxicity in NCR SCID mouse xenografted with human IGROV1 cells assessed as weight loss median nadir at 95 mg/kg, iv treated once daily for 4 days per week for 4 weeks starting from 3 days post implantation and measured at day 14 post last dose relative to control; assay type: organism-based; details: in vivo
IGROV-1 [8] = experiment: Antiproliferative activity against FRalpha […] human IGROV1 KD10 cells after 96 hrs by Cell-Titer Blue assay; assay type: functional, cell-based; details: IGROV-1, 96 h
IGROV-1 [9] = experiment: Antiproliferative activity against human IGROV1 cells at 1 to 1000 nM in presence of 10 uM thymidine after 96 hrs by Cell-Titer Blue assay; assay type: functional, cell-based
How it was run: (§2)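 IGROV1 cells, 2000/well, in folate-free RPMI 1640 with 10% dialyzed FBS, L-glutamine, 25 nM LCV. A range of drug concentrations was given with thymidine (10 μM), adenosine (60 μM) or AICA (320 μM) added. After 96 h, proliferation was measured by Cell-Titer Blue fluorescence. At least triplicate experiments.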

IGROV-1 [10] = experiment: Antiproliferative activity against wild type human IGROV1 cells after 96 hrs by Cell-Titer Blue assay; assay type: functional, cell-based; details: IGROV-1, 96 h
[11] = Antiproliferative activity in Chinese hamster R2 cells deficient in RFC, PCFT, and FRalpha assessed as reduction in cell growth after 96 hrs by Cell-Titer Blue assay; assay type: cell-based; details: Cricetulus griseus, R2, 96 h
[12] = molecular target: T1, Proton-coupled folate transporter (Homo sapiens); experiment: Inhibition of human PCFT expressed in Chinese hamster R2/PCFT4 cells assessed as reduction in [3H]MTX uptake at pH 5.5 at 10 uM measured over 2 mins relative to control; assay type: cell-based
A2780 = experiment: Antiproliferative activity against human A2780 cells after 96 hrs by Cell-Titer Blue assay; assay type: functional, cell-based; details: A2780, 96 h
[13] = molecular target: T1, Proton-coupled folate transporter (Homo sapiens); experiment: Inhibition of human PCFT expressed in Chinese hamster R2/PCFT4 cells assessed as reduction in [3H]MTX uptake at pH 5.5 at 1 uM measured over 2 mins relative to control; assay type: cell-based
IGROV-1 [14] = experiment: Antiproliferative activity against human IGROV1 cells at 1 to 1000 nM in presence of 60 uM adenosine after 96 hrs by Cell-Titer Blue assay; assay type: functional, cell-based; how it was run: as §2
IGROV-1 [15] = experiment: Antiproliferative activity against human IGROV1 cells harboring non targeted control shRNA sequence after 96 hrs by Cell-Titer Blue assay; assay type: functional, cell-based; details: IGROV-1, 96 h
[16] = Toxicity in NCR SCID mouse xenografted with human IGROV1 cells assessed as weight loss median nadir at 95 mg/kg, iv treated once daily for 4 days per week for 4 weeks starting from 3 days post implantation and measured after conclusion of therapy; assay type: organism-based; details: in vivo
How it was run: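 Female ICR SCID mice, 10 weeks old, kept on a folate-deficient diet for 14 days before bilateral subcutaneous IGROV1 implants; a control cohort was fed folate-replete chow. Randomized at 5 mice/group. […] Tumors measured twice weekly; body weights recorded daily.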

IGROV-1 [17] = experiment: Antiproliferative activity against human IGROV1 cells at 1 to 1000 nM in presence of 320 uM AICA after 96 hrs by Cell-Titer Blue assay; assay type: functional, cell-based; how it was run: as §2
[18] = molecular target: T3, Proton-coupled folate transporter (Homo sapiens, UniProt Q96NT5); experiment: Inhibition of human PCFT expressed in Chinese hamster R2/PCFT4 cells assessed as reduction in [3H]MTX uptake at pH 5.5 measured over 2 mins by Dixon plot analysis; assay type: cell-based
T3 sequence (Q96NT5 whole entry): T1 sequence (whole entry)
How it was run: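 Competitor concentrations ranged from 0.05 to 0.5 μM. Ki was obtained by Dixon plot. Mean ± SE of four independent experiments.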

[19] = molecular target: T2, Reduced folate transporter (Homo sapiens); experiment: Inhibition of human RFC2 expressed in human HeLa R1-11 cells assessed as reduction in [3H]MTX uptake at pH 7.2 at 10 uM measured over 2 mins relative to control; assay type: cell-based
Homo sapiens [20] = organism: Homo sapiens; experiment: Selectivity ratio of IC50 for human RFC2 expressed in human HeLa R1-11 cells to IC50 for human FR2 expressed in human HeLa R1-11 cells; assay type: cell-based
Homo sapiens [21] = organism: Homo sapiens; experiment: Selectivity ratio of IC50 for human RFC2 expressed in human HeLa R1-11 cells to IC50 for human PCFT4 expressed in human HeLa R1-11 cells; assay type: cell-based
[22] = molecular target: T4, Trifunctional purine biosynthetic protein adenosine-3 (Homo sapiens, UniProt P22102); experiment: Inhibition of GARFTase in human IGROV1 cells assessed as decrease in incorporation of [14C(U)glycine into [14C]formyl GAR formation after 24 hrs; assay type: cell-based
T4 sequence (P22102 whole entry): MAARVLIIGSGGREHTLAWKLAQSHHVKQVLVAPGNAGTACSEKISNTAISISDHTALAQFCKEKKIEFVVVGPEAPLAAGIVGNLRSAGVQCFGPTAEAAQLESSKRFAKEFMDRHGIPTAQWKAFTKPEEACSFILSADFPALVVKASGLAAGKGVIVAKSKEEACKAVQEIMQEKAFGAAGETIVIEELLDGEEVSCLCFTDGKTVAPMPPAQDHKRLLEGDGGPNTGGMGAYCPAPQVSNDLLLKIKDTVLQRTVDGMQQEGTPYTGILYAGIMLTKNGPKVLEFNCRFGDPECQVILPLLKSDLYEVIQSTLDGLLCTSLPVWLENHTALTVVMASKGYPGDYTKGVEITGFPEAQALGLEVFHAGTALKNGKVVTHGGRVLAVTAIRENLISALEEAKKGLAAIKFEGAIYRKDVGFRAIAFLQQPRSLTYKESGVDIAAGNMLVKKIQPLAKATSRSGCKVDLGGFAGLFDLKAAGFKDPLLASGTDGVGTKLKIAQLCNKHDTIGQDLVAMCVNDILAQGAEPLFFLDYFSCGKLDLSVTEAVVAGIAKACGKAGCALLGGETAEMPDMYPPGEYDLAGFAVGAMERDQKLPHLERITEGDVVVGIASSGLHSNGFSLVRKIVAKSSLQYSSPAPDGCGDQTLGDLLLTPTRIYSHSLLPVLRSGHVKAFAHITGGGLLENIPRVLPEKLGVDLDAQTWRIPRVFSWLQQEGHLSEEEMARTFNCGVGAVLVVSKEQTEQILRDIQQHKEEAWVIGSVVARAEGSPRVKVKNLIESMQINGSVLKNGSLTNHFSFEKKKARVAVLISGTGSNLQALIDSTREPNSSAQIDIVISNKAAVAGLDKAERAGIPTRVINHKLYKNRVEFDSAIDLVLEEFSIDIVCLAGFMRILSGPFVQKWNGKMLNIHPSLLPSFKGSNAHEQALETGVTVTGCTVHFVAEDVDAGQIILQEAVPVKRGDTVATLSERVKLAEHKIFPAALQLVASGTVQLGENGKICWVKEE

[23] = molecular target: Folate receptor beta (Homo sapiens) (UniProt P14207); experiment: Displacement of [3H]folic acid from human FRbeta expressed in Chinese hamster D4 cells at 10 to 1000 nM after 15 mins; assay type: cell-based; how it was run: as §1
[24] = Binding affinity to human PCFT expressed in Chinese hamster R2/PCFT4 cells assessed as antiproliferative activity measured as reduction in cell growth after 96 hrs by Cell-Titer Blue assay
[25] = molecular target: T2, Reduced folate transporter (Homo sapiens); experiment: Inhibition of human RFC2 expressed in human HeLa R1-11 cells assessed as reduction in [3H]MTX uptake at pH 7.2 at 10 uM measured over 2 mins relative to control
[26] = Binding affinity to human RFC expressed in Chinese hamster PC43-10 cells assessed as antiproliferative activity measured as reduction in cell growth after 96 hrs by Cell-Titer Blue assay

Sequence of Folate receptor alpha (Homo sapiens) (P15328 25-234 limits assumed): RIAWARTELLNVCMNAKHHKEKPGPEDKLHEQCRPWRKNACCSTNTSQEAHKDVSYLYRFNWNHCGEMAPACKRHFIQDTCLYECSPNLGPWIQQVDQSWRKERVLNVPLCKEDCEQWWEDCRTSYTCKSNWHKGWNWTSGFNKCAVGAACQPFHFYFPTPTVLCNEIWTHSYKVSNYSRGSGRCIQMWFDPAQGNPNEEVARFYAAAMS
Sequence of Folate receptor beta (Homo sapiens) (P14207 17-230 limits assumed): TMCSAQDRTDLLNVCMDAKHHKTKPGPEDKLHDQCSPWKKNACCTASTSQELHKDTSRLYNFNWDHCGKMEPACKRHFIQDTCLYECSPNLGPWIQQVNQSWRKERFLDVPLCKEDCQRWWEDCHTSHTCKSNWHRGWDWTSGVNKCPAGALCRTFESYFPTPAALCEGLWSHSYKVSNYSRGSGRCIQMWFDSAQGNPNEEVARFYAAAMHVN

Compound	inhibition [1]	inhibition [3]	IC50 (IGROV-1 [4])	inhibition [6]	IC50 (IGROV-1 [8])	IC50 (IGROV-1 [10])	IC50 [11]	inhibition [12]	IC50 (A2780)	inhibition [13]	IC50 (IGROV-1 [15])	Ki [18]	inhibition [19]	IC50 [22]	other results
Nc1nc2[nH]c(CCCCc3csc(C(=O)N[C@@H](CCC(=O)O)C(=O)O)c3F)cc2c(=O)[nH]1	Active	inactive	138 nM	Active	66.9 nM	1.9 nM	> 1000 nM	90 to 95%	3.11 nM	60 to 85%	1.79 nM	250 nM	inactive	–	IC50 (IGROV-1 [2]): 200 nM; Activity [5]: 12.1%; Activity [7]: 15.7%; Activity (IGROV-1 [9]): Active; Activity (IGROV-1 [14]): inactive; Activity [16]: Non-Toxic; Activity (IGROV-1 [17]): inactive
Nc1nc2[nH]c(CCCc3ccc(C(=O)N[C@@H](CCC(=O)O)C(=O)O)c(F)c3)cc2c(=O)[nH]1	Active	inactive	41 nM	–	19.2 nM	1.67 nM	140 nM	90 to 95%	2.14 nM	60 to 85%	1.14 nM	260 nM	inactive	1 to 2.5 nM	Ratio IC50 (Homo sapiens [20]): 97; Ratio IC50 (Homo sapiens [21]): 92
Nc1nc2[nH]c(CCCc3csc(C(=O)N[C@@H](CCC(=O)O)C(=O)O)c3)cc2c(=O)[nH]1	Active	–	80.5 nM	Active	30.3 nM	12.1 nM	355 nM	Active	21.7 nM	Active	12.8 nM	280 nM	< 30%	1 nM	inhibition [23]: Active; IC50 [24]: 5.4 nM; inhibition [25]: < 30%; IC50 [26]: 197 nM
